GPR7 antag = blocks human GPR7 receptor signaling; GPR7-expressing cells, fluorescence antagonist assay; inhibition, % at 4.4 µM; actives 1.1% (n = 290,000); AID 1861; in the data active means inhibition above about 16%, passing the limit was not always enough;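 further: cells stimulated with the agonist NPW; 0% = agonist with vehicle and 100% = vehicle without agonist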
TRPML3 agonist = activates the human TRPML3 channel; HEK293 TRPML3-YFP, Fluo-8 calcium fluorescence; 100% = the carbachol control signal; activation, % at 3 µM; actives 0.29% (n = 220,000); AID 1448;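 active means activation above its plate's cutoff, the mean activation of the plate's test wells plus 3 SD, cut at about 12% in these data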;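 further: 0% = DMSO only wells and 100% = carbachol wells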
Target sequence (Q8TDD5 whole entry, looked up): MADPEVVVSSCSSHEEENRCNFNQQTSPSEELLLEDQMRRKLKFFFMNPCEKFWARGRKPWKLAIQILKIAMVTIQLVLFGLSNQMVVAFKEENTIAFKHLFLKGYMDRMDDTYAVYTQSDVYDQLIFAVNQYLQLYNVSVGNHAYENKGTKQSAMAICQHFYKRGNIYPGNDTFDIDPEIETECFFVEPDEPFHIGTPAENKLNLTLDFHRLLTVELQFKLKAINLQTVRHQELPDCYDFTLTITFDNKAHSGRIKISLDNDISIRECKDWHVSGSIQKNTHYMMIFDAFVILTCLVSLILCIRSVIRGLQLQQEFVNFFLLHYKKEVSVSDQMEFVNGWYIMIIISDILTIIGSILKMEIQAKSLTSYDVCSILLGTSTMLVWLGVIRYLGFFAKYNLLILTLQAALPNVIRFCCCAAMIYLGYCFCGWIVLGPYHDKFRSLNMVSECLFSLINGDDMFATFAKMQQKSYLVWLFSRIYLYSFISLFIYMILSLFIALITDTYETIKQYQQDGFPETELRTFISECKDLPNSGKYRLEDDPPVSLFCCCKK
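Material: HEK293 cells stably carrying human TRPML3-YFP; compound dosing: single dose, 3 µM final nominal compound, 0.3% DMSO final; incubation: 1-h 37 °C dye load, 5-s basal, 120-s post-compound reads; technique: Fluo-8 intracellular calcium fluorescence, excitation 470-495 nm, emission 515-575 nm; read-out basis: percent activation from peak-to-basal fluorescence ratio, scaled between DMSO and carbachol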
CHO parental Ca = counter-screen: ATP calcium response change in parental CHO cells; parental CHO-K1, ATP-induced calcium, Fluo-8 fluorescence; actives 0.63% (n = 330,000); inhibition, % at 5.6 µM; AID 463079;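 active means inhibition above that plate's mean sample inhibition plus 3 SD, cut at about 26% in these data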;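 further: 0% = ATP-challenged DMSO wells and 100% = DMSO wells without ATP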
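test system = CHO parental line | reagent = ATP stimulus | measured by = intracellular calcium via Fluo-8 no-wash fluorescent dye | control set = ATP and no-ATP DMSO wells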
zfTRPN1 agonist = activates the zebrafish TRPN1 channel; HEK293 zebrafish TRPN1-YFP, Fluo-8 calcium fluorescence; 100% = response to 87 µM carbachol; actives 0.18% (n = 220,000); activation, % at 3 µM; AID 1424;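 active means activation above its plate's cutoff, the mean activation of test wells on that plate plus 3 SD, cut at about 19% in these data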;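 further: 0% = DMSO alone and 100% = 87 µM carbachol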
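Assay system: Zebrafish TRPN1-YFP in HEK293 cells | Incubation: Dye loading 1 h at 37 °C, then 30 min room temperature | Measured by: Kinetic Fluo-8 fluorescence, ex 470-495, em 515-575 nm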
OX1R antag-1 = human HCRTR1 antagonism | CHO/OX1R cells, Fluo-8 calcium fluorescence, orexin A | AID 434989 | inhibition, % at 5 µM | actives 0.43% (n = 330,000);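 active means inhibition above its plate's threshold, mean inhibition of all tested compounds on the plate plus 3 SD, cut at about 37% in these data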;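 further: 0% = orexin A challenge wells and 100% = SB-334867-A antagonist wells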
OX1R antag-2 = OX1R (human) antagonism; O43613; OX1R-expressing cells, FRET antagonist read-out; inhibition, % at 6.6 µM; actives 1.8% (n = 330,000); AID 485270; in the data active means inhibition mostly above about 38%, no sharp cut-off; inactive means mostly below about 40%;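 further: 0% = agonist challenge alone and 100% = reference antagonist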
The depositor's hits bear a star; x = no result given. Compounds with a hit are over-represented: about 3.2% of the library has one in this group of screens.

SMILES	GPR7 antag	TRPML3 agonist	CHO parental Ca	zfTRPN1 agonist	OX1R antag-1	OX1R antag-2
CC(=O)c1ccc(NC(=O)/C(Cl)=C/c2ccccc2)cc1	6	0	42*	2	-8	18
CCOc1ccc(N=Nc2c(=O)[nH]n3c(=O)cc(C)[nH]c23)cc1	-4	-1	-13	-1	-2	59*
CCc1ccc(S(=O)(=O)NCc2csc(-c3cccnc3)n2)s1	12	0	-21	1	8	64*
CCOC(=O)C(C(=O)OCC)C(C)(C)/C(C)=N\Nc1ccc([N+](=O)[O-])cc1[N+](=O)[O-]	2	0	-1	1	4	32
O=C(CCCc1ccccc1)NC12CC3CC(CC(C3)C1)C2	10	x	-14	x	-34	15
COc1ccc(C(=O)Nc2ccc(C(=O)N3CCC(C)CC3)cc2)cc1OC	-17	x	-24	x	-10	4
CC(C)c1nnc(N2C(=O)C(O)=C(C(=O)c3cccs3)C2c2ccccc2)s1 (centres undefined)	-4	114*	x	183*	x	x
O=C(COC(=O)c1cccc(C(F)(F)F)c1)NCc1ccccc1	-5	0	49*	1	10	32
O=C1c2cccc3c([N+](=O)[O-])ccc(c23)C(=O)N1Cc1cccnc1	24*	0	x	0	x	x
Cc1cccc(-n2nnc(C(=O)Nc3ccc(F)cc3)c2N)c1	8	2	1	4	-15	25
O=C(O)/C=C/C(=O)Nc1ccc(Oc2ccccc2)cc1	-15	0	12	0	4	6
COc1ccc(CNC(=O)CSc2nc3ccc(C)cc3[nH]2)cc1OC	-25	x	-22	x	-15	26
COc1ccc(N2CCN(C(=O)CCS(=O)(=O)c3ccc(OC)cc3)CC2)cc1	-13	1	-13	1	-16	12
COc1ccccc1C(=O)NC(=O)COc1ccc([N+](=O)[O-])cc1	x	x	-1	x	-9	4
COc1ccc(-c2cc(C(=O)NCc3cccnc3)no2)cc1	18*	0	-15	0	6	4
COc1ccc(NC(=O)COC(=O)c2cc(Cl)ccc2O)cc1S(=O)(=O)N1CCCCC1	x	x	-7	x	-12	6
CCCCNC(=O)O[C@H]1C[C@@H]2CCN3C(=O)CCC[C@H]([C@H]1Cc1ccccc1)[C@H]23	2	x	-11	x	-8	25
O=c1cc(C(O)C[N+](=O)[O-])occ1OCc1ccccc1 (centres undefined)	x	x	-3	x	-6	1
CCCCN1C(=O)/C(=C/C=C2\N(C)c3ccccc3C2(C)C)SC1=S	14	2	32	3	51*	1
C/C(CCC(=O)O)=N/Nc1ccc([N+](=O)[O-])cc1[N+](=O)[O-]	-7	1	-4	2	-2	63*
CCOC(=O)C(=O)Nc1cc(C)on1	-15	1	-2	1	1	23
COc1cc2cccc(OC)c(=O)c2c(O)c1OC	-2	0	0	0	-8	66*
Cc1nc(Nc2ccc3c(c2)OCCO3)c2oc3ccccc3c2n1	-19	-1	-32	-3	-24	55*
COc1cccc(-c2nn3c(-c4cccc(C)c4)nnc3s2)c1	-5	0	-29	0	-4	57*
Cc1nnc(SCC(=O)Nc2ccc3c(c2)OCCO3)n1N	-7	0	-3	1	-20	19
SMILES	GPR7 antag	TRPML3 agonist	CHO parental Ca	zfTRPN1 agonist	OX1R antag-1	OX1R antag-2
CC(C)c1cc(-c2cc(C(=O)NCc3ccccc3)on2)nc(NCC2CC2)n1	x	x	44*	x	62*	1
O=C(c1cc2c(F)cccc2s1)N1CCCC1	-9	-2	2	0	-3	9
COc1ccccc1CNS(=O)(=O)c1ccc2c(c1)CC(C)N2C(=O)C1CC1 (centres undefined)	18	x	-3	x	17	33
O=C(CN1C(=O)NC(CCc2ccccc2)C1=O)NC1CC1 (centres undefined)	24*	1	-7	0	-1	7
CC(C)NC(=O)CN1C(=O)C(=O)c2ccccc21	-15	0	0	1	-1	36
CCCn1cnc2c(=S)nc(N)[nH]c21	18*	0	-2	0	-1	8
CC(C)(C)CC(C)(C)NC(=S)NC1CCN(Cc2ccccc2)CC1	27*	4	1	9	-20	2
COc1ccc(/C=C\C(=O)O[C@@H]2C(O)C(O[C@@H]3OC(C)[C@H](O[C@@H]4OCC(O[C@H]5O[C@H](CO)[C@@H](O)C(O)C5O)C(O)C4O)C(O)C3O)[C@H](OC(=O)[C@]34CCC(C)(C)C[C@@H]3C3=CCC5[C@@]6(C)CC(O)C(O[C@@H]7OC(CO)C(O)[C@H](O)[C@H]7O)[C@@](C)(C(=O)O)C6CC[C@@]5(C)[C@]3(CO)CC4)O[C@H]2C)cc1 (some centres undefined)	x	x	101*	x	110*	4
CNC(=O)Nc1cccc(-c2ccnc(C)n2)c1	13	1	10	2	-5	0
Cc1ccc(C(=O)Nc2cc3ccccc3oc2=O)cc1	-9	0	9	3	-15	9
COc1c(F)c(F)c(C(=O)Nc2ccc(-c3nc4ccccc4[nH]3)cc2)c(F)c1F	-12	1	-3	5	-8	10
O=C(Nc1ccc2ccccc2c1)c1ccc(Cl)cc1Cl	10	0	5	0	-26	13
COc1cc(/C=N/N=C/c2c[nH]c(=O)c(C#N)c2Nc2ccccc2)ccc1O	-5	0	-2	2	-6	3
Cc1ccc(NC(=O)COC(=O)COc2cccc3c2OC(C)(C)C3)cc1S(=O)(=O)N1CCOCC1	x	x	-14	x	-22	12
CN1CCN(S(=O)(=O)c2ccc(NC(=O)c3ccc([N+](=O)[O-])cc3)cc2)CC1	x	x	-17	x	-18	44*
CC(=O)N(C)c1ccc(N=Nc2c(C)[nH]n(-c3ccccc3)c2=O)cc1	-9	x	-3	x	-12	1
COC1=CC(=O)c2ccccc2C1=O	x	x	-3	x	9	92*
O=C(Nc1ccccc1)c1cccc(S(=O)(=O)Oc2ccc([N+](=O)[O-])cc2)c1	26*	0	1	1	-5	24
N#C/C(=C\c1ccc(Sc2nc3ccccc3[nH]2)o1)c1ccccc1	10	0	32	-1	56*	74*
CC(C)C(NC(=O)c1ccccc1F)C(=O)NCCc1ccccn1 (centres undefined)	3	0	-15	-1	-14	11
O=C(NC(=Nc1nc2ccccc2o1)NC(=O)c1ccccc1)c1ccccc1	-5	1	-12	0	-15	12
COc1ccc([N+](=O)[O-])cc1NC(=O)CSCc1ccc(Br)cc1	0	-1	3	-1	-14	29
CCn1c(SCC(=O)Nc2ccc3c(c2)OCCO3)nnc1-c1c[nH]c2ccccc12	-11	0	-16	2	-10	38*
C=CCNC(=O)c1c(Br)cnn1-c1ccc(C)cc1	18*	-1	0	-2	-29	12
O=C(C[n+]1cccc2ccccc21)c1ccccc1	-4	1	-9	0	-4	34
COc1ccccc1CCNC(=O)C(=O)Nc1cc2c3c(c1)CC(=O)N3CCC2	x	x	-15	x	-20	17
COc1cc(NC(=O)CN2C(=O)NC(CC(C)C)C2=O)cc(OC)c1OC (centres undefined)	x	x	-8	x	-10	3

High-throughput results (PubChem BioAssay)
